Test results from ChEMBL document CHEMBL1156196, “'Click chemistry' synthesis of a library of 1,2,3-triazole-substituted galactose derivatives and their evaluation against Trypanosoma cruzi and its cell surface trans-sialidase” (Bioorg Med Chem, 2010).
The source made the active and inactive calls. The calls are words filed in the database; no cut-off is given here.

Tests used:
Trypanosoma cruzi [1] = assay: Inhibition of Trypanosoma cruzi recombinant trans-sialidase at 1 mM after 10 mins by MUNANA continuous fluorimetric assay
Method in brief: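 Recombinant His-tagged 70 kDa TcTS, truncated to drop the C-terminal repeats and keep the catalytic N-terminal domain. Enzyme and inhibitor were preincubated 10 min at 26 °C in phosphate buffer pH 7.4. MuNANA (assay concentration 0.1 mM) was then added, and released methylumbelliferone fluorescence was read after 10 min (ex 360, em 460 nm). Run in duplicate.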

Trypanosoma cruzi [2] = assay: Inhibition of Trypanosoma cruzi recombinant trans-sialidase at 0.5 mM after 10 mins by MUNANA continuous fluorimetric assay
Method in brief: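 Same His-tagged truncated recombinant TcTS (catalytic N-terminal domain) in phosphate buffer pH 7.4. Samples were dissolved in water with 0.6% DMSO and tested at 0.5 mM. Preincubation was 10 min at 26 °C, then 0.1 mM MuNANA was added. Mu fluorescence was read at 10 min (ex 360, em 460 nm), in duplicate.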

Trypanosoma cruzi [3] = assay: Antitrypanosomal activity against Trypanosoma cruzi Y at < 100 uM after 24 hrs; format: functional, organism-based
Method in brief: (§1)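 Y-strain trypomastigotes from LLC-MK₂ cultures, 6.5 × 10⁶ parasites/ml in RPMI with 10% FBS. Exposure included 750, 500, 250 and 100 µM at 37 °C, 5% CO₂. Poorly water-soluble compounds needed 0.6% DMSO and were capped at 0.75 mM. Benznidazole was the reference drug. Viability was measured by counting motile forms after 24 h.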

[4] = Cytotoxicity against mouse splenocytes at 50 to 100 uM after 24 hrs using propidium iodide staining by FACS analysis; format: cell-based; details: splenocyte
Method in brief: (§2)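 Spleen cells from C57BL/6 mice were mechanically dissociated and given red-cell lysis for 4 min in Tris-HCl pH 7.5/NH₄Cl. They were plated at 5 × 10⁵ cells/well with test compounds (maximum 0.25 mM for less soluble ones) for 24 h at 37 °C, 5% CO₂. 0.5% Tween 20 was the death control. Cells were stained with 10 µg/mL propidium iodide.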

[5] = Cytotoxicity against mouse splenocytes after 24 hrs using propidium iodide staining by FACS analysis; format: cell-based; details: splenocyte; method in brief: as §2
Trypanosoma cruzi [6] = assay: Antitrypanosomal activity against Trypanosoma cruzi Y at > 100 uM after 24 hrs; format: functional; method in brief: as §1
[7] = in the assay text read “in the low 100s of uM range” for “at < 100 uM”

Row | inhibition (Trypanosoma cruzi [1]) | SMILES | Activity [5] | also measured
1 | 28% | CO[C@@H]1O[C@H](Cn2cc(CO)nn2)[C@H](O)[C@H](O)[C@H]1O | – | –
2 | 14% | CO[C@@H]1O[C@H](Cn2cc(-c3ccccn3)nn2)[C@H](O)[C@H](O)[C@H]1O | – | –
3 | 26% | OCCCCc1cn([C@@H]2O[C@H](CO)[C@H](O)[C@H](O)[C@H]2O)nn1 | – | –
4 | 25% | O=C1c2ccccc2C(=O)N1Cc1cn([C@@H]2O[C@H](CO)[C@H](O)[C@H](O)[C@H]2O)nn1 | – | –
5 | 28% | COC(=O)c1cn([C@@H]2O[C@H](CO)[C@H](O)[C@H](O)[C@H]2O)nn1 | – | –
6 | – | CO[C@@H]1O[C@H](Cn2cc(-c3ccc(C(F)(F)F)cc3)nn2)[C@H](O)[C@H](O)[C@H]1O | Toxic | inhibition (Trypanosoma cruzi [2]): 10%; Activity (Trypanosoma cruzi [3]; [7]): Active; Activity [4]: 50%
7 | 30% | Nc1ccccc1-c1cn([C@@H]2O[C@H](CO)[C@H](O)[C@H](O)[C@H]2O)nn1 | Non-toxic | –
8 | – | OC[C@H]1O[C@@H](n2cc(-c3ccc(C(F)(F)F)cc3)nn2)[C@H](O)[C@@H](O)[C@H]1O | Toxic | inhibition (Trypanosoma cruzi [2]): 9%
9 | 30% | COC(=O)c1cn(C[C@H]2O[C@@H](OC)[C@H](O)[C@@H](O)[C@H]2O)nn1 | – | –
10 | 29% | CO[C@@H]1O[C@H](Cn2cc(-c3ccccc3Br)nn2)[C@H](O)[C@H](O)[C@H]1O | – | –
11 | 34% | CO[C@@H]1O[C@H](Cn2cc(-c3ccc(N)cc3)nn2)[C@H](O)[C@H](O)[C@H]1O | – | –
12 | – | OC[C@H]1O[C@@H](n2cc(-c3ccc(Br)cc3)nn2)[C@H](O)[C@@H](O)[C@H]1O | Active | inhibition (Trypanosoma cruzi [2]): inactive; Activity [4]: 50%
13 | 24% | CO[C@@H]1O[C@H](Cn2cc(CCCO)nn2)[C@H](O)[C@H](O)[C@H]1O | Non-toxic | –
14 | 14% | CC(O)Cc1cn([C@@H]2O[C@H](CO)[C@H](O)[C@H](O)[C@H]2O)nn1 (single isomer, unassigned) | – | –
15 | 11% | CO[C@@H]1O[C@H](Cn2cc(-c3ccccc3C(F)(F)F)nn2)[C@H](O)[C@H](O)[C@H]1O | – | –
16 | 3% | CO[C@@H]1O[C@H](Cn2cc(-c3cccc(C(F)(F)F)c3)nn2)[C@H](O)[C@H](O)[C@H]1O | – | –
17 | 14% | CO[C@@H]1O[C@H](Cn2cc(-c3ccccc3)nn2)[C@H](O)[C@H](O)[C@H]1O | – | –
18 | 33% | OC[C@H]1O[C@@H](n2cc(-c3ccccc3Br)nn2)[C@H](O)[C@@H](O)[C@H]1O | – | –
19 | 65% | Cc1ncc(COP(=O)(O)O)c(C=O)c1O | – | –
20 | 13% | OC[C@H]1O[C@@H](n2cc(-c3ccccn3)nn2)[C@H](O)[C@@H](O)[C@H]1O | Non-toxic | –
21 | 14% | OC[C@H]1O[C@@H](n2cc(-c3ccccc3C(F)(F)F)nn2)[C@H](O)[C@@H](O)[C@H]1O | – | –
22 | 10% | CO[C@@H]1O[C@H](Cn2cc(CC(C)O)nn2)[C@H](O)[C@H](O)[C@H]1O (mixture of isomers) | – | –
23 | inactive | CO[C@@H]1O[C@H](Cn2cc(CCCC(=O)O)nn2)[C@H](O)[C@H](O)[C@H]1O | – | –

Row | inhibition (Trypanosoma cruzi [1]) | SMILES | Activity [5] | also measured
24 | 11% | OCc1cn([C@@H]2O[C@H](CO)[C@H](O)[C@H](O)[C@H]2O)nn1 | – | –
25 | 22% | CN(Cc1ccccc1)Cc1cn([C@@H]2O[C@H](CO)[C@H](O)[C@H](O)[C@H]2O)nn1 | – | –
26 | 17% | CO[C@@H]1O[C@H](Cn2cc(CN(C)Cc3ccccc3)nn2)[C@H](O)[C@H](O)[C@H]1O | Non-toxic | Activity (Trypanosoma cruzi [3]): Active
27 | 10% | O=C(O)CCCc1cn([C@@H]2O[C@H](CO)[C@H](O)[C@H](O)[C@H]2O)nn1 | – | –
28 | 19% | Nc1ccc(-c2cn([C@@H]3O[C@H](CO)[C@H](O)[C@H](O)[C@H]3O)nn2)cc1 | Non-toxic | Activity (Trypanosoma cruzi [3]; [7]): Active
29 | 33% | CC(=O)N[C@H]1[C@H]([C@H](O)[C@H](O)CO)OC(C(=O)O)=C[C@@H]1O | – | –
30 | 27% | OC[C@H]1O[C@@H](n2cc(COCC3CO3)nn2)[C@H](O)[C@@H](O)[C@H]1O (mixture of isomers) | Non-toxic | –
31 | 37% | OC[C@H]1O[C@@H](n2cc(Cc3ccccc3)nn2)[C@H](O)[C@@H](O)[C@H]1O | Active | Activity (Trypanosoma cruzi [6]): 50%; Activity [4]: 50%
32 | 25% | CO[C@@H]1O[C@H](Cn2cc(COCC3CO3)nn2)[C@H](O)[C@H](O)[C@H]1O (mixture of isomers) | – | –
33 | 20% | CO[C@@H]1O[C@H](Cn2cc(-c3cccnc3)nn2)[C@H](O)[C@H](O)[C@H]1O | – | –
34 | 27% | OCCCc1cn([C@@H]2O[C@H](CO)[C@H](O)[C@H](O)[C@H]2O)nn1 | – | –
35 | 31% | OC[C@H]1O[C@@H](n2cc(-c3cccc(C(F)(F)F)c3)nn2)[C@H](O)[C@@H](O)[C@H]1O | – | –
36 | 24% | CO[C@@H]1O[C@H](Cn2cc(-c3ccccc3N)nn2)[C@H](O)[C@H](O)[C@H]1O | – | –
37 | 14% | CO[C@@H]1O[C@H](Cn2cc(CCc3ccccc3)nn2)[C@H](O)[C@H](O)[C@H]1O | – | –
38 | 15% | OC[C@H]1O[C@@H](n2cc(-c3ccccc3)nn2)[C@H](O)[C@@H](O)[C@H]1O | – | –
39 | – | CO[C@@H]1O[C@H](Cn2cc(-c3ccc(Br)cc3)nn2)[C@H](O)[C@H](O)[C@H]1O | Toxic | inhibition (Trypanosoma cruzi [2]): 3%
40 | 29% | CO[C@@H]1O[C@H](Cn2cc(Cc3ccccc3)nn2)[C@H](O)[C@H](O)[C@H]1O | – | –
41 | 16% | OC[C@H]1O[C@@H](n2cc(CCc3ccccc3)nn2)[C@H](O)[C@@H](O)[C@H]1O | Toxic | –
42 | 13% | CCC(O)c1cn([C@@H]2O[C@H](CO)[C@H](O)[C@H](O)[C@H]2O)nn1 (single isomer, unassigned) | – | –
43 | – | CO[C@@H]1O[C@H](Cn2cc(CN3C(=O)c4ccccc4C3=O)nn2)[C@H](O)[C@H](O)[C@H]1O | – | inhibition (Trypanosoma cruzi [2]): 11%
44 | 27% | CO[C@@H]1O[C@H](Cn2cc(CCCCO)nn2)[C@H](O)[C@H](O)[C@H]1O | – | –
45 | 29% | CCC(O)c1cn(C[C@H]2O[C@@H](OC)[C@H](O)[C@@H](O)[C@H]2O)nn1 (mixture of isomers) | Non-toxic | –
46 | – | OC[C@H]1O[C@@H](n2cc(-c3cccnc3)nn2)[C@H](O)[C@@H](O)[C@H]1O | Toxic | inhibition (Trypanosoma cruzi [2]): 15%; Activity [4]: 50%
